Here are results for 73 molecules from ChEMBL document CHEMBL4513216, “Probing the Open Global Health Chemical Diversity Library for Multistage-Active Starting Points for Next-Generation Antimalarials” (ACS Infect Dis, 2020).

This series is described as follows: Toxicity liver stage against HepG2, at 10uM. The series is classed as cell-based. On the set-up: test concentration 10 uM, cell line HepG2-A16-CD81EGFP. Particulars: human, HepG2-A16-CD81EGFP cells; read-out: INHIBITION
The method in brief: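 Uninfected HepG2-A16-CD81EGFP cells, 3 × 10^3 per well, 1536-well, plated on prespotted compound at 10 μM final, parasite-free screening media added to match infected plates; puromycin 10 μM positive, DMSO 0.5% negative; run in parallel with 48 h PbLuc assay at 37 °C, 5% CO2; viability by CellTiter-Glo luminescence, normalized to controls.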
On to `O=C(c1cccnc1)N1CCN2C(=O)N(Cc3ccc(F)cc3)C[C@H]2C1`, for which the cytotoxicity at 10 µM was -0.756%. As to `O=C1CCNc2ccccc2CN1Cc1ccco1`, the cytotoxicity at 10 µM turned out to be 1.22%. `COC(=O)COn1c(SC)nc2ccccc2c1=O`: the cytotoxicity at 10 µM is -6.53%.

Take `CC(C)(C)C1SCC(=O)Nc2c1c(O)nn2C1CCCC1` (stereo not drawn): the cytotoxicity at 10 µM was 3.36%. On to `CCNC(=O)NCc1nn(CCN2CCCC2)c(=O)c2ccccc12`, for which the cytotoxicity at 10 µM was -3.85%.

Take `O=C(NC1CCCC1)C1CCN(c2cc(-n3ccnc3)ncn2)CC1`: the cytotoxicity at 10 µM was -9.19%.

Take `Cn1cnc2c1C(COCC1CC1)CN(C(=O)c1ccsc1)C2` (stereo not drawn): the cytotoxicity at 10 µM was 4.73%. Turning to `Cc1ccc(Sc2ccc(N3CCC(C(=O)O)CC3)nn2)cc1`, the cytotoxicity at 10 µM is -0.0154%. Consider `CC(C)C[C@H](N)COc1cccc(F)c1Oc1ccccc1`, for which the cytotoxicity at 10 µM was -5.08%. For the molecule `CN(C)c1cccc(C2CCN(c3ncccn3)CC2)n1`, the cytotoxicity at 10 µM was -8.41%. Take `Cc1nn(C)cc1CN(Cc1ccccn1)Cc1ccccc1Cl`: the cytotoxicity at 10 µM came out at 1.2%.

Regarding `CCC1CCCCN1C(=O)Cn1cnc(C#N)n1` (stereo not drawn), the cytotoxicity at 10 µM was -22.1%. With `O=C1CC(C(=O)Nc2nnc(-c3cccs3)[nH]2)c2ccccc2N1` (stereo not drawn), the cytotoxicity at 10 µM is -0.921%. In the case of `Fc1ccc2c(c1)CCC2NCc1ccc(N2CCOCC2)cc1` (stereo not drawn), the cytotoxicity at 10 µM was -1.54%. Turning to `O=C(Nc1ccc2c(c1)C(=O)NC2=O)c1cccs1`, the cytotoxicity at 10 µM is -4.08%. As for `COCCn1nc(C(=O)N2CCOCC2C)ccc1=O` (stereo not drawn), the cytotoxicity at 10 µM is -8.97%. With `COC(=O)N1CCCC(C(=O)NCCc2c[nH]c3cc(C)ccc23)C1` (stereo not drawn), the cytotoxicity at 10 µM is -5.95%. `CCc1ccsc1C(=O)NC(C#N)CC(C)C` (stereo not drawn): the cytotoxicity at 10 µM is -15%. To `N#Cc1ccc(Cl)cc1NCC1CC1` belongs -3.7%; to `CCC(c1ccc(F)cc1F)N1CCN(CCO)CC1` (stereo not drawn), -4.34%.

Consider `O=C(Nc1ccc(F)cc1F)NC1(CO)CCOCC1`, for which the cytotoxicity at 10 µM is -40.4%.

For `COCCCn1ccc(NC(=O)NCCn2ccnc2)n1`, the cytotoxicity at 10 µM is -2.14%. `CCC(NCc1nccn1C)c1nc(C(F)(F)F)cs1` (stereo not drawn): the cytotoxicity at 10 µM was 0.245%. Turning to `CCN(CC1CCCO1)S(=O)(=O)c1cc(NC(C)=O)ccc1C` (stereo not drawn), the cytotoxicity at 10 µM turned out to be 1.82%. In the case of `O=C(CN1CCC2(CCCCC2)C1)NCC(F)(F)F`, the cytotoxicity at 10 µM was -10.5%. Regarding `Cc1ccc(OCCN(C)Cc2ccc(S(=O)(=O)N(C)C)o2)cc1`, the cytotoxicity at 10 µM was -14.8%. To `COc1cccc(C(O)C(=O)N(C)CCc2ccccn2)c1` (stereo not drawn) belongs 0.413%; to `CCNC(c1ccc(F)cc1)c1cccnc1` (stereo not drawn), 2.73%; to `O=C(NCCCc1nc(=O)[nH][nH]1)Nc1cccc(F)c1`, -51.1%. For the molecule `Cc1ccccc1CN(C)C(=O)c1ccoc1`, the cytotoxicity at 10 µM turned out to be 2.2%. Consider `O=C(NCc1nnc2n1CCCCC2)N1CCC2(CCCCC2)C1`, for which the cytotoxicity at 10 µM is -13.4%.

Turning to `Cc1n[nH]c(C)c1C1CCCN1C(=O)CNC(=O)C(C)(C)C` (stereo not drawn), the cytotoxicity at 10 µM is -29%.

As for `O=C(c1ccc2c(c1)OCO2)N1CCC[C@]2(C[C@H](OCC3CC3)CO2)C1`, the cytotoxicity at 10 µM stood at 2.34%. To `CCN(CC)C(=O)[C@@H]1C[C@@H](NC(=O)c2cccc(N(C)C)c2)CN1C` belongs 6.69%; to `Cn1c(C(N)=O)cc2c1CN(C(=O)C1CC(=O)N(C(C)(C)C)C1)CC2` (stereo not drawn), -49.6%. Turning to `Cn1nc(CN2CCCN(C3CCCC3)CC2)c2c(Cl)cccc21`, the cytotoxicity at 10 µM worked out at 11%. To `CC1(C)CN(C(=O)c2cnc(CN3CCCC3)s2)CC[C@]1(C)O` belongs -15.1%. For `NC(=O)c1csc(N2CCN(C3CCc4ccccc4C3)CC2)n1` (stereo not drawn), the cytotoxicity at 10 µM worked out at 1.67%. Turning to `O=C(c1cc(=O)[nH]c(=O)[nH]1)N1CCCC(CO)(CC2CC2)C1` (stereo not drawn), the cytotoxicity at 10 µM is -3.02%. Regarding `Nc1ncccc1CN1CCOCC1CC(=O)NCc1ccccn1` (stereo not drawn), the cytotoxicity at 10 µM amounted to 9.66%. To `Cc1nc(CN2CCCC(CCc3ccccc3C)C2)c[nH]1` (stereo not drawn) belongs -1.35%; to `COc1ncc(C(=O)N2CCCC3(C=Cc4ccccc4O3)CC2)cn1` (stereo not drawn), 7.61%; to `COC(=O)c1ccc(N2CCN(C(=O)CCCc3cn[nH]c3)CC2)cc1`, -4.32%. To `Cc1cc(C(F)(F)F)nc(CNC(=O)CCCN2CCCCC2)n1` belongs -53.1%; to `COCCc1noc(CN(C)c2nc(C)nc(C)c2C)n1`, 4.24%; to `Cc1cccc(CN2CCCC(O)(CNCCc3c[nH]cn3)C2=O)c1` (stereo not drawn), 1.31%. Under `CNCc1cn(CC2CCN(Cc3cccs3)CC2)nn1` stands -4.47%; under `C[C@@H]1CN(C2CCN(c3ccccc3F)CC2)C[C@]1(C)O`, -2.19%; under `O=C(CC1COCCN1)NCCc1nc(-c2ccccn2)no1` (stereo not drawn), -0.849%. As to `CC(C)C1CN(C(=O)c2cn3ccccc3n2)CCCN1CC1CC1` (stereo not drawn), the cytotoxicity at 10 µM was -13.6%. Regarding `CCOCC(=O)N1CCC(Cc2nnc(SC)n2C)CC1`, the cytotoxicity at 10 µM was -53%. With `CC(C)CN1CCCC1c1ccc(C(=O)Nc2cn(C)nn2)s1` (stereo not drawn), the cytotoxicity at 10 µM was -4.69%. For the molecule `Cn1ccc(C(=O)N2CCC3(CCC(=O)N(C4CCCC4)C3)CC2)n1`, the cytotoxicity at 10 µM was -6.19%. Consider `COc1cnc(N2CCCN(Cc3ccc(F)cc3)CC2)nc1`, for which the cytotoxicity at 10 µM is -5.41%.

Consider `COc1cc(C)cc(-c2nc3c([nH]2)CCNC3)c1OC`, for which the cytotoxicity at 10 µM came to 4.46%. For `COc1cc(C2CC(=O)Nc3c2nc2n3CCCC2)ccc1O` (stereo not drawn), the cytotoxicity at 10 µM is -4.27%. Regarding `COc1ccc(CCN2C(=O)O[C@@H]3CN(C4CCSCC4)C[C@@H]32)cc1`, the cytotoxicity at 10 µM came out at 1.6%. Regarding `O=c1cc(-c2cccnc2)nc(-c2ccc(CN3CC[C@@H](O)C3)cc2)[nH]1`, the cytotoxicity at 10 µM came to 2.89%. Regarding `Cc1cc2nc(C(C)C)cc(NC(C)c3nncn3C)n2n1` (stereo not drawn), the cytotoxicity at 10 µM came to 2.83%. As for `CCc1cc(NCCCC2CCOC2)n2nccc2n1` (stereo not drawn), the cytotoxicity at 10 µM came to 5.04%. Under `CCOc1ccc(CN2CCN(C(=O)c3cc(C4CC4)[nH]n3)CC2)cc1` stands 36.1%; under `CN1CCOC(CN(C(=O)CN2CCCC2=O)c2nccs2)C1` (stereo not drawn), -7.06%; under `Cc1nn(C)c(Cl)c1C1CCCN1C(=O)c1ccc(O)nc1` (stereo not drawn), -11.2%. Under `O=C(c1cc2ccccc2[nH]1)N1CCCCC1Cn1cccn1` (stereo not drawn) stands 1.27%. For the molecule `Cc1cc(C2CCCN2CCC(=O)N2CCc3sccc3C2)no1` (stereo not drawn), the cytotoxicity at 10 µM was -16.1%.

Regarding `Cc1ccoc1C(=O)NCC(Cc1ccc(F)cc1)C(N)=O` (stereo not drawn), the cytotoxicity at 10 µM was -0.77%.

Turning to `CC(C)c1nc(CN2CCCCC2)cs1`, the cytotoxicity at 10 µM was 20.2%. With `Cn1cc(CN2Cc3c(cnn3C)C(COCC3CC3)C2)cn1` (stereo not drawn), the cytotoxicity at 10 µM was -2.8%. On to `c1cc(-c2ccc3nc(C4CCN(CC5CC5)CC4)nn3c2)ccn1`, for which the cytotoxicity at 10 µM was -0.966%.

On to `CN(Cc1cccnc1)C1CC2(CCN(c3ccccn3)CC2)C1`, for which the cytotoxicity at 10 µM was 2.86%. Regarding `CCc1cccc2c(CC(=O)N(C)CCN(C)C)c(C)[nH]c12`, the cytotoxicity at 10 µM came to 1.26%. As for `CC(C)CN1CC[C@H]2OCC[C@@H](C(=O)N3CCCO3)[C@@H]2C1`, the cytotoxicity at 10 µM was found to be 3.45%. To `O=c1[nH]c2cn(-c3cccc(F)c3)c(=O)n2[nH]1` belongs -0.687%.
